Experimental findings from ChEMBL document CHEMBL1148441, “Simple, short peptide derivatives of a sulfonylindolecarboxamide (L-737,126) active in vitro against HIV-1 wild type and variants carrying non-nucleoside reverse transcriptase inhibitor resistance mutations” (J Med Chem, 2004) are described below.

pEC50: −log10 of the molar value.

The subject of test [1] is Human immunodeficiency virus 1. Put plainly: In vitro reduction of p24 by 90% in Efavirenz resistant HIV-1 (K103R, V179D, P225H) infected C8166 cells. It is filed as functional. The conditions noted are these: Human immunodeficiency virus 1, C8166. Summed up:
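C8166 cells (1×10^4/well) with compound dilutions infected with K103R–V179D–P225H HIV-1 (IIIB passaged in C8166 under efavirenz up to 2 μM), 37 °C; p24 antigen measured by immunoenzymatic kit alongside WT IIIB. EC90 = concentration cutting p24 by 90%; mean of three experiments.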

Test [2] in a line: In vitro concentration required to reduce the amount of p24 by 90% in WTIIIB infected C8166 cells. It is filed as functional. The conditions noted are these: Homo sapiens. Summed up:
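C8166 cells (1×10^4 per well) in RPMI 1640 with 10% FCS, exposed to serial compound dilutions (DMSO stock 200 mM, diluted in medium), then infected with HIV-1 IIIB from H9/IIIB supernatants, inoculum sized for complete cytopathicity at day 4; incubation at 37 °C; p24 measured by immunoenzymatic kit; EC90 = concentration cutting p24 by 90%; means of three experiments.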

The test system of test [3] is Human immunodeficiency virus 1. Put plainly: Inhibition of Efavirenz resistant HIV-1 (Y181C) induced cytopathicity in MT-4 cells. It is filed as functional, organism-based. The conditions noted are these: Human immunodeficiency virus 1, MT4. An outline of the steps: (§1)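 MT-4 cells (1×10^4/well) with test compound dilutions (from 200 mM DMSO stock) infected with mutant HIV-1 at a CCID50 dose causing complete cytopathicity by day 4, 37 °C; viability by MTT. Y181C from clinical isolate passaged under nevirapine; K103N–Y181C from IIIB passaged under BI-RG 587. EC50 = 50% protection; mean of three experiments.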
(In general: Damage to the host cells serves as the signal in cytopathic effect assays.)

In test [4] the test system is Human immunodeficiency virus 1. Put plainly: Inhibition of Efavirenz resistant HIV-1 (K103N-Y181C) induced cytopathicity in MT-4 cells. Particulars: Human immunodeficiency virus 1, MT4. It is filed as functional, organism-based. Summed up:
as §1

In a further test the test system is MT4. Put plainly: In vitro cytotoxicity against mock infected MT-4 cells. The test is classed as functional. The conditions noted are these: Homo sapiens. Summed up:
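Mock-infected MT-4 cells (1×10^4 per well) in RPMI 1640 with 10% FCS, 37 °C, 5% CO2, exposed to serial compound dilutions (DMSO stock 200 mM, diluted in medium), run in parallel with antiviral wells; viability read by MTT; CC50 = concentration reducing viability by 50%; means of three separate experiments, triplicate samples.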

The nature of test [5]: Selectivity index (Ratio of CC50/EC50). The test is classed as functional. An outline of the steps:
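Ratio of CC50 (MTT viability of mock-infected MT-4 cells) to EC50 (MTT protection of MT-4 cells from cytopathicity of HIV-1 IIIB, inoculum giving complete cytopathicity at day 4, 37 °C); both run in parallel on the same compound dilution series.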

For test [6], the system named is Human immunodeficiency virus 1. Put plainly: Inhibition of HIV-1 (IIIB) induced cytopathicity in MT-4 cells. It is filed as functional, organism-based. The conditions noted are these: Human immunodeficiency virus 1, MT4. Summed up:
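HIV-1 IIIB (from persistently infected H9/IIIB supernatant) added to MT-4 cells (1×10^4/well) with graded compound concentrations, dose set to give full cytopathicity by day 4, 37 °C. Cell viability read by MTT; EC50 = concentration giving 50% protection. Mean of three experiments.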

The EC90 is the point of the concentration-response curve where the effect stands at 90%. A low value points to greater potency. The pEC50 is the EC50 on a negative log10 scale, so that one unit is a factor of ten. A high value points to a small EC50. The term CC50 denotes the concentration that lowers cell viability or growth by half. High values mean lower toxicity to the cells, low ones greater toxicity to the cells.

Take `NC(=O)c1[nH]c2ccc(Cl)cc2c1S(=O)(=O)c1ccccc1` [L-737126]: the EC90 in test [1] worked out at 900 nM; in test [2], 7 nM. The pEC50 is 7.70 in test [3] and 5.10 in test [4]. The compound also returned a half-maximal cytotoxic concentration (CC50) with MT4 of 45000 nM. The Ratio in test [5] amounted to 45000.
With `NC(=O)CNC(=O)c1[nH]c2ccc(Cl)cc2c1S(=O)(=O)c1ccccc1`, in test [1], the 90% effect level (EC90) was put at 2700 nM. Moreover, the pEC50 in test [3] is 6.74; in test [6] it was 7.89; in test [4], less than 4.70. In the test with MT4, this compound returned a CC50 of 65000 nM. Besides, the Ratio in test [5] amounted to 5000.
For the compound `Cc1ccnc2c1NC(=O)c1cccnc1N2C1CC1` [NEVIRAPINE], the results for the EC90 in test [1] and in test [2] were more than 30000 nM and 120 nM, respectively. In addition, the results for the pEC50 in test [3], in test [6] and in test [4] were less than 4.52, 6.40 and less than 4.52, respectively. The compound also gave a CC50 in the test with MT4 of more than 100000 nM. In test [5], the Ratio is more than 270.
For `Cc1cc(C)cc(S(=O)(=O)c2c(C(=O)NC(C)C(=O)NN)[nH]c3ccc(Cl)cc23)c1` (stereo not drawn), the EC90 in test [1] amounted to 700 nM; in test [2], 70 nM. The pEC50 in test [3] is 6.85; in test [6] it was 7.52; in test [4] it was 5.33. Moreover, the CC50 with MT4 amounted to 20000 nM. Besides, the Ratio in test [5] was determined as 666.
With `CC(NC(=O)c1[nH]c2ccc(Cl)cc2c1S(=O)(=O)c1ccccc1)C(N)=O` (stereo not drawn), it took 3000 nM to reach the 90% level in test [1] (EC90). For the same compound, the pEC50 in test [3] was 6.44; in test [6] it was 8.00; in test [4], 4.80. This compound also gave a CC50 in the test on MT4 of 64000 nM. For the same compound, the Ratio in test [5] turned out to be 6400.
Regarding `Cc1cc(C)cc(S(=O)(=O)c2c(C(=O)NCC(N)=O)[nH]c3ccc(Cl)cc23)c1`, the EC90 in test [1] was determined as 100 nM; in test [2], 10 nM. Also, the pEC50 was 7.52 in test [3], 8.22 in test [6] and 6.10 in test [4]. In the test on MT4, the CC50 worked out at 30000 nM. Moreover, in test [5], the Ratio is 5000.
As to `NNC(=O)c1[nH]c2ccc(Cl)cc2c1S(=O)(=O)c1ccccc1`, the values for the EC90 in test [1] and in test [2] were 3000 nM and 20 nM, respectively. Moreover, the pEC50 was 6.40 in test [3] and not above 4.00 in test [4]. The same compound came in with a CC50 in the test with MT4 of more than 100000 nM. Moreover, in test [5], the Ratio is more than 10000.
On to `Cc1cc(C)cc(S(=O)(=O)c2c(C(=O)NCC(=O)NN)[nH]c3ccc(Cl)cc23)c1`, for which the values for the concentration for an effect of 90% (EC90) in test [1] and in test [2] were 1000 nM and 30 nM, respectively. For the same compound, the results for the pEC50 in test [3], in test [6] and in test [4] were 7.30, 8.00 and 5.70, respectively. Moreover, the CC50 in the test with MT4 is more than 100000 nM. The Ratio in test [5] was more than 10000.
Take `O=C1Nc2ccc(Cl)cc2[C@@](C#CC2CC2)(C(F)(F)F)O1` [EFAVIRENZ]: the concentration for an effect of 90% (EC90) turned out to be 1800 nM in test [1] and 8 nM in test [2]. The CC50 with MT4 was 35000 nM.
With `Cc1cc(C)cc(S(=O)(=O)c2c(C(N)=O)[nH]c3ccc(Cl)cc23)c1`, the EC90 in test [1] came out at 80 nM; in test [2], 6 nM. For the same compound, the results for the pEC50 in test [3] and in test [4] were 7.52 and 6.22, respectively. The same compound returned a CC50 in the test with MT4 of 15000 nM. In addition, the Ratio in test [5] was determined as 3750.
On to `Cc1cc(C)cc(S(=O)(=O)c2c(C(=O)NC(C)C(N)=O)[nH]c3ccc(Cl)cc23)c1` (stereo not drawn), for which the results for the EC90 in test [1] and in test [2] were 40 nM and 4 nM, respectively. In addition, the pEC50 was 8.00 in test [3], 8.52 in test [6] and 6.15 in test [4]. Besides, in the test on MT4, the CC50 stood at 4000 nM. Besides, the Ratio in test [5] was determined as 1330.
